≈ marks a conversion by molar mass, not a printed value. Calls of active or inactive are those of the source.
Legend:
[1] = test system: Staphylococcus epidermidis; assay: Antimicrobial activity against Staphylococcus epidermidis ATCC 12228 after 12 to 16 hrs by broth micro-dilution method; assay type: functional
In short: (§1)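 Broth micro-dilution in tubes per CLSI. Serial twofold dilutions in Mueller-Hinton broth, top final concentration 200. The inoculum was 6 h cultures adjusted to 0.5 McFarland. Incubated 37 °C 12–16 h. MIC is the lowest concentration with no visible growth by eye. Growth control (no drug) and sterility control (uninoculated broth) were included.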

Shigella flexneri = assay: Antimicrobial activity against Shigella flexneri 301 after 12 to 16 hrs by broth micro-dilution method; assay type: functional; in short: as §1
[2] = test system: Staphylococcus epidermidis; assay: Antibiofilm activity against Staphylococcus epidermidis ATCC 35984 at 50 uM after 18 hrs by crystal violet staining method; assay type: functional, organism-based
In short: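 S. epidermidis ATCC35984 suspension seeded in microtiter wells, 37 °C 6 h to form young biofilm. PBS-washed ×4, then fresh TSB with graded compound dilutions, 37 °C 18 h. Washed, methanol-fixed 15 min, air-dried, crystal violet stained, OD570 read. Cut-off ODc = mean OD570 of negative control + 3×SD (0.28); triplicate.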

[3] = test system: Staphylococcus epidermidis; assay: Antimicrobial activity against Staphylococcus epidermidis ATCC 35984 after 12 to 16 hrs by broth micro-dilution method; assay type: functional; in short: as §1
Escherichia coli = assay: Antimicrobial activity against Escherichia coli ATCC 25922 after 12 to 16 hrs by broth micro-dilution method; assay type: functional; in short: as §1
Staphylococcus aureus = assay: Antimicrobial activity against Staphylococcus aureus ATCC 25923 after 12 to 16 hrs by broth micro-dilution method; assay type: functional; in short: as §1
[4] = Hemolytic activity in human erythrocytes at 100 uM after 1 hr by spectrophotometry; assay type: ADME, cell-based; settings: erythrocyte, 50 µM, in the assay text read “50 uM” for “100 uM”
In short: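 Healthy human erythrocytes exposed to compounds. After incubation, centrifuged at 350 × g for 10 min, and hemolysis read as supernatant absorbance at 570 nm. DMSO (0.1%) served as negative control and Triton X-100 (1%) as positive control.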

[5] = Inhibition of recombinant YycG kinase HK domain autophosphorylation activity (unknown origin) expressed in Escherichia coli BL21 (DE3) preincubated for 30 mins by ATP-Luminescence assay
In short: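 YycG HATPase_c + HisKA domains, expressed in E. coli BL21(DE3), purified on Ni-NTA. Protein at 0.13 mmol/L pre-incubated with serial compound dilutions in 40 mmol/L Tris pH 8.0, 20 mmol/L MgCl₂, 0.1 mg/mL BSA, 25 °C 30 min. ATP 4 mmol/L added, 30 min at 25 °C. Remaining ATP measured by Kinase-Glo luminescence. IC50 fitted from phosphorylation-inhibition rates.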

Structure (SMILES) | MIC [1] | MIC (Shigella flexneri) | MIC [3] | MIC (Escherichia coli) | MIC (Staphylococcus aureus) | IC50 [5] | Activity [2] | Activity [4]
CCOC(=O)C1=C(c2ccccc2)N=c2s/c(=C\c3ccc(-c4cccc(C(=O)O)c4)o3)c(=O)n2C1c1ccccc1 (configuration not stated) | 200 µM (≈ 115 µg/mL) | > 200 µM | 200 µM (≈ 115 µg/mL) | > 200 µM |  |  | inactive | Non-toxic
CCOC(=O)C1=C(c2ccccc2)N=c2s/c(=C\c3ccc(-c4cccc(C(=O)O)c4)o3)c(=O)n2C1c1ccc2c(c1)OCO2 (configuration not stated) | 6.25 µM (≈ 3.88 µg/mL) | > 200 µM | 6.25 µM (≈ 3.88 µg/mL) | > 200 µM | 6.25 µM (≈ 3.88 µg/mL) | 14 µM | Active | Non-toxic
O=C(O)c1cccc(-c2ccc(/C=c3\sc4n(c3=O)C(c3ccc(F)cc3)C=C(c3ccccc3)N=4)o2)c1 (configuration not stated) | 3.12 µM (≈ 1.63 µg/mL) | > 200 µM | 6.25 µM (≈ 3.27 µg/mL) | > 200 µM | 6.25 µM (≈ 3.27 µg/mL) |  | Active | Non-toxic
CCOC(=O)C1=C(C)N=c2s/c(=C\c3ccc(OCC(=O)O)cc3)c(=O)n2C1c1ccc(OC)cc1 (configuration not stated) | 50 µM (≈ 25.4 µg/mL) | > 200 µM | 50 µM (≈ 25.4 µg/mL) | > 200 µM |  |  | inactive | Non-toxic
CCOC(=O)C1=C(c2ccccc2)N=c2s/c(=C\c3ccc(-c4cccc(C(=O)O)c4)o3)c(=O)n2C1c1ccc(F)cc1 (configuration not stated) | 3.12 µM (≈ 1.86 µg/mL) | > 200 µM | 6.25 µM (≈ 3.72 µg/mL) | > 200 µM | 6.25 µM (≈ 3.72 µg/mL) |  | Active | Non-toxic
CCOC(=O)C1=C(C)N=c2s/c(=C\c3ccc(OCC(=O)O)cc3)c(=O)n2C1c1ccc(Cl)cc1 (configuration not stated) | 200 µM (≈ 103 µg/mL) | > 200 µM | 200 µM (≈ 103 µg/mL) | > 200 µM |  |  | inactive | Non-toxic
CCOC(=O)C1=C(c2ccccc2)N=c2s/c(=C\c3ccc(-c4cccc(C(=O)O)c4)o3)c(=O)n2C1c1ccc([N+](=O)[O-])cc1 (configuration not stated) | 3.12 µM (≈ 1.94 µg/mL) | > 200 µM | 1.56 µM (≈ 0.97 µg/mL) | > 200 µM | 25 µM (≈ 15.5 µg/mL) |  | inactive | Non-toxic
CCOC(=O)C1=C(c2ccccc2)N=c2s/c(=C\c3ccc(-c4ccc(C(=O)O)cc4)o3)c(=O)n2C1c1ccc(OC)cc1 (configuration not stated) | 6.25 µM (≈ 3.79 µg/mL) | > 200 µM | 6.25 µM (≈ 3.79 µg/mL) | > 200 µM |  |  | inactive | Non-toxic
Cc1nnc(SCC2=C(C(=O)O)N3C(=O)[C@@H](NC(=O)Cn4cnnn4)[C@H]3SC2)s1 [CEFAZOLIN] | 17.6 µM (≈ 8 µg/mL) |  | 17.6 µM (≈ 8 µg/mL) |  | 17.6 µM (≈ 8 µg/mL) |  |  | 
CCOC(=O)C1=C(C)N=c2s/c(=C\c3ccc(OCC(=O)O)c(OC)c3)c(=O)n2C1c1ccc(OC)cc1 (configuration not stated) | 50 µM (≈ 26.9 µg/mL) | > 200 µM | 50 µM (≈ 26.9 µg/mL) | > 200 µM |  |  | inactive | 

More lines, in order of falling MIC [3], values ahead:

MIC [1] | MIC (Shigella flexneri) | MIC [3] | MIC (Escherichia coli) | MIC (Staphylococcus aureus) | IC50 [5] | Structure (SMILES) | Activity [2] | Activity [4]
200 µM (≈ 121 µg/mL) | > 200 µM | 200 µM (≈ 121 µg/mL) | > 200 µM |  |  | CCOC(=O)C1=C(c2ccccc2)N=c2s/c(=C\c3ccc(OCC(=O)O)c(OC)c3)c(=O)n2C1c1ccc(Cl)cc1 (configuration not stated) | inactive | 
50 µM (≈ 29.6 µg/mL) | > 200 µM | 50 µM (≈ 29.6 µg/mL) | > 200 µM |  |  | CCOC(=O)C1=C(c2ccccc2)N=c2s/c(=C\c3ccc(-c4cccc(C(=O)O)c4)o3)c(=O)n2C1c1ccc(O)cc1 (configuration not stated) | inactive | Non-toxic
6.25 µM (≈ 3.72 µg/mL) | > 200 µM | 6.25 µM (≈ 3.72 µg/mL) | > 200 µM | 6.25 µM (≈ 3.72 µg/mL) |  | CCOC(=O)C1=C(c2ccccc2)N=c2s/c(=C\c3ccc(-c4ccc(C(=O)O)cc4)o3)c(=O)n2C1c1ccc(F)cc1 (configuration not stated) | Active | Non-toxic
 | > 200 µM | 6.25 µM (≈ 3.4 µg/mL) | > 200 µM |  |  | CCOC(=O)C1=C(C)N=c2s/c(=C\c3ccc(-c4cccc(C(=O)O)c4)o3)c(=O)n2C1c1ccc(OC)cc1 (configuration not stated) | inactive | Non-toxic
3.12 µM (≈ 1.91 µg/mL) | > 200 µM | 6.25 µM (≈ 3.82 µg/mL) | > 200 µM | 6.25 µM (≈ 3.82 µg/mL) |  | CCOC(=O)C1=C(c2ccccc2)N=c2s/c(=C\c3ccc(-c4ccc(C(=O)O)cc4)o3)c(=O)n2C1c1ccc(Cl)cc1 (configuration not stated) | Active | Non-toxic
3.12 µM (≈ 1.9 µg/mL) | > 200 µM | 3.12 µM (≈ 1.9 µg/mL) | > 200 µM |  |  | CCOC(=O)C1=C(c2ccccc2)N=c2s/c(=C\c3ccc(-c4cccc(C(=O)O)c4)o3)c(=O)n2C1c1ccc(OC)cc1 (configuration not stated) | Active | Non-toxic
3.12 µM (≈ 1.8 µg/mL) | > 200 µM | 3.12 µM (≈ 1.8 µg/mL) | > 200 µM |  |  | CCOC(=O)C1=C(c2ccccc2)N=c2s/c(=C\c3ccc(OCC(=O)O)cc3)c(=O)n2C1c1ccc(Cl)cc1 (configuration not stated) | inactive | Non-toxic
6.25 µM (≈ 3.34 µg/mL) | > 200 µM | 1.56 µM (≈ 0.834 µg/mL) | > 200 µM | 6.25 µM (≈ 3.34 µg/mL) | 49.9 µM | COc1ccc(C2C=C(c3ccccc3)N=c3s/c(=C\c4ccc(-c5cccc(C(=O)O)c5)o4)c(=O)n32)cc1 (configuration not stated) | inactive | Non-toxic
6.25 µM (≈ 3.37 µg/mL) | > 200 µM | 1.56 µM (≈ 0.841 µg/mL) | > 200 µM | 3.12 µM (≈ 1.68 µg/mL) | 55.6 µM | O=C(O)c1cccc(-c2ccc(/C=c3\sc4n(c3=O)C(c3ccc(Cl)cc3)C=C(c3ccccc3)N=4)o2)c1 (configuration not stated) | Active | Non-toxic
3.12 µM (≈ 1.91 µg/mL) | > 200 µM | 1.56 µM (≈ 0.953 µg/mL) | > 200 µM | 6.25 µM (≈ 3.82 µg/mL) | 12.7 µM | CCOC(=O)C1=C(c2ccccc2)N=c2s/c(=C\c3ccc(-c4cccc(C(=O)O)c4)o3)c(=O)n2C1c1ccc(Cl)cc1 (configuration not stated) | Active | Non-toxic

From ChEMBL document CHEMBL3352199, “Biological evaluation of halogenated thiazolo[3,2-a]pyrimidin-3-one carboxylic acid derivatives targeting the YycG histidine kinase” (Eur J Med Chem, 2014)
